Smad3 FoxH1 inh – blocks human Smad3 binding to FoxH1 peptide. P84022. TR-FRET Smad3/Dy647-FoxH1 peptide binding, europium anti-His. inhibition, % at 25 µM. actives 0.29% (n = 88,000). AID 630;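 active = compounds that reduce the energy-transfer binding signal between the protein and its labelled peptide by more than half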;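 also: 0% = Smad3 plus labelled peptide maximal FRET and 100% = peptide-only background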
Target sequence (P84022 whole entry, looked up): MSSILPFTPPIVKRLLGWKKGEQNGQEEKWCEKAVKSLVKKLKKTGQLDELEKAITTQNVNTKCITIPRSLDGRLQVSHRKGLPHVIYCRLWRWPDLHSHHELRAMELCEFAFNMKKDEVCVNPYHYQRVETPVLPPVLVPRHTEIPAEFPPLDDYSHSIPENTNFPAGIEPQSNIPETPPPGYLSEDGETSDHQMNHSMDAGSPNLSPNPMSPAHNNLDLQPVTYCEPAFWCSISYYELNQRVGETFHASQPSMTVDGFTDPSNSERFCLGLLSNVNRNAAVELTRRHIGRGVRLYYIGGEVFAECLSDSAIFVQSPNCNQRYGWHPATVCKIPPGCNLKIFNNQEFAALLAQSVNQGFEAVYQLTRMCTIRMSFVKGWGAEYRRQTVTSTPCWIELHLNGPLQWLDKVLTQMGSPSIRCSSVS
CD11b adhes enh – enhancers of human CD11b/CD18 binding to fibrinogen | P05107+P11215 | K562 CD11b/CD18 adhesion to fibrinogen, ATPlite luminescence | activation, % at 10 µM | actives 0.07% (n = 93,000) | AID 1499;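 active = 10 µM primary screen giving 50% or more activity, confirmed by 40% or more on retest at that dose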
Phagocytosis inh – inhibitors of macrophage phagocytosis; inhibition, % at 5 µM; AID 1029; actives 0.07% (n = 110,000); J774A.1 macrophage IgG-bead phagocytosis, imaging;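 active = inhibition above the mean of the plate negative controls plus 5 SD, cut at about 13% in these data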;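 also: phagocytic index as fraction of beads internalized from green versus red external bead signal; plate controls were DMSO negative control for no effect and cytochalasin-D positive control for full effect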
EphB4 antag – antagonists of human EphB4-ephrin-B2 interaction; P54760; EphB4 LBD / TNYL-RAW-Alexa532 peptide, fluorescence polarization; inhibition, % at 7 µM; actives 0.15% (n = 97,000); AID 720;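 active = inhibition above the screen-wide mean inhibition plus 3 SD, cut at about 15% in these data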;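 also: 0% = DMSO wells and 100% = excess unlabeled TNYL-RAW peptide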
Rev-RRE block – HIV Rev-RRE protein-RNA interaction inhibition; P05866; Rev peptide-RRE RNA binding, FRET; inhibition, % at 8 µM; actives 0.79% (n = 97,000); AID 704;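 active = inhibition above the screen-wide mean plus 3 SD, cut at about 35% in these data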;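 also: 0% = median DMSO wells and 100% = median Neomycin B control wells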
Target sequence (P05866 whole entry, looked up): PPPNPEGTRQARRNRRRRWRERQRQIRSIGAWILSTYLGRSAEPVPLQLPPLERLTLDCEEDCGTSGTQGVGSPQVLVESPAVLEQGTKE
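Assay system: Rev peptide and RRE RNA, both fluorescently labelled; times: 5 min preincubation and 15 min binding, 25 °C; detection: FRET, ex 480 nm, em 540 and 671 nm; read-out basis: % inhibition from 671/540 nm acceptor-to-donor ratio, scaled between controls; benchmarks: DMSO low control, neomycin B high control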
Mac1 fbg inh – CD11b/CD18-fibrinogen binding inhibition; actives 0.54% (n = 93,000); P05107+P11215; inhibition, % at 10 µM; K562 CD11b/CD18 adhesion to fibrinogen, ATPlite luminescence; Mn2+ added to activate the integrin;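 active = primary inhibition of 50% or more at 10 µM, then 40% or more on retest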
* marks the source's active call; other numbers are inactive results; · = no result given; [ ] = remark or other dose. Shown are actives, neighbours in structure and some others; about 1.3% of the full set was active somewhere.

SMILES	Smad3 FoxH1 inh	CD11b adhes enh	Phagocytosis inh	EphB4 antag	Rev-RRE block	Mac1 fbg inh
Cc1ccc2nc(N/N=C\c3ccc([N+](=O)[O-])o3)nc(-c3ccccc3)c2c1	6	5	0	3	58*	-20
CN1CCc2c(sc3c2C(=O)NC(c2cccs2)N3)C1 (centres undefined)	-3	9	0	1	67*	-8
O=C(Nc1ccc(Nc2ccc3c(c2)C(=O)c2ccccc2C3=O)c2c1C(=O)c1ccccc1C2=O)c1ccccc1	24	·	·	·	·	·
COc1ccc(C2C(CC(=O)O)=C(O)C(=O)N2c2ccccc2)cc1 (centres undefined)	4	-1	1	-1	3	8
CC1(c2ccccc2)CC(C)(C)N2C(=O)C3(C(C#N)=C(N)Oc4cc(O)ccc43)c3cccc1c32 (centres undefined)	-13	-7	0	3	11	30
Cc1nn(-c2ccccc2)c(C)c1C(=O)OCC(=O)c1c(N)n(CC(C)C)c(=O)n(C)c1=O	3	-7	1	·	·	65*
CCn1c(SCc2nc(-c3ccc(Cl)cc3)no2)nnc1-c1ccco1	6	-8	·	-2	2	58*
C=CCn1c(C)c(C(C)=O)c(N2CCN(c3ccccc3)CC2)nc1=S	5	-5	6	-5	82*[fluorescence artefact?]	1
Nc1ccn([C@H]2O[C@H](CO)[C@@H]3[O][Sn]([c]4ccccc4)([c]4ccccc4)[O][C@@H]32)c(=O)n1	7	·	·	·	·	·
COc1ccc(C2C=C(c3ccc(C)cc3)Nc3ncnn32)cc1 (centres undefined)	7	2	0	-1	56*	11
COc1ccc(OC)c(Nc2nc(N)nc(-c3cc4ccccc4o3)n2)c1	-1	2	36*	-3	2	8
CN1CCC[C@H]1c1cccnc1.O=C(O)c1ccccc1O.O=C([OH2+])c1ccccc1O.O=C([OH2+])c1ccccc1O.O=C([OH2+])c1ccccc1O.[Mn]	19	·	·	·	·	·
CCN1c2ccccc2NC2C1C(C(C)=O)C(=O)N2c1ccc(Cl)cc1 (centres undefined)	17	8	0	5	50*	8
O=C(Nc1ccccn1)c1ccc(Br)c(S(=O)(=O)N2CCCCC2)c1	·	·	-1	·	·	·
COCCn1c(C)cc(C2=NNC(=Nc3ccc(Cl)cc3Cl)SC2)c1C	6	82*	·	8	12	14
COc1cc2c3cc1Oc1c(OC)c(OC)cc4c1[C@@H](Cc1ccc(O)c(c1)Oc1ccc(cc1)C[C@@H]3N(C)CC2)CN(C)C4	-7	·	·	·	·	·
O=C(NC(Nc1ncc(S(=O)(=O)c2ccc([N+](=O)[O-])cc2)s1)(C(F)(F)F)C(F)(F)F)c1ccc(Cl)cc1	·	-5	-2	1	7	96*
CCOC(=O)C1=C(CSc2nc(-c3ccccc3)ccc2C#N)OC(N)=C(C#N)C1c1ccccc1 (centres undefined)	-6	7	-1	-4	27	22
CCN(CC)CCCN1C(=O)C(=O)/C(=C(/O)c2cnn(-c3ccccc3)c2C)C1c1ccncc1 (centres undefined)	10	·	·	0	2	·
Cc1ccc(CSc2nc3ncccc3[nH]2)cc1	-5	·	·	0	2	·
CC1(C)[C@H]2CC[C@]1(C)[C@H](OC(=O)CSC#N)C2	-5	·	·	·	·	·
O=C(NCc1nc2ncc(Br)cc2[nH]1)c1ccccc1	8	-1	0	3	12	-1
O=C(O)[C@@H]1[C@H](C(=O)Nc2cccc3cccnc23)[C@@H]2CC[C@H]1O2	98*	·	·	·	·	·
CCN1/C(=C/c2cc[n+](C)cc2)C=Cc2cc(C)ccc21	·	·	1	·	·	·
Cc1cc(O)c(C(C)C)cc1N=Cc1ccccc1O	9	·	·	·	·	·
SMILES	Smad3 FoxH1 inh	CD11b adhes enh	Phagocytosis inh	EphB4 antag	Rev-RRE block	Mac1 fbg inh
O=c1/c(=C\c2ccc(O)cc2)sc2n1C(c1ccccc1)C(c1ccccc1)=NN=2 (centres undefined)	·	·	·	0	41*	·
Oc1cc(O)c2c(c1)O[C@H](c1ccc(O)c(O)c1)[C@@H](O)[C@@H]2c1c(O)cc(O)c2c1O[C@@H](c1ccc(O)c(O)c1)[C@H](O)C2	14	·	·	·	·	·
O=C(O)CCCCn1ccc(=O)[nH]c1=O	-7	·	·	·	·	·
COc1ccc(C(=O)c2sc3nc(-c4ccccc4)ccc3c2N)cc1OC	·	54	0	-3	97*[fluorescence artefact?]	4
COc1ccc(CNC(=O)C(C#N)c2nc3ccccc3nc2N2CCN(C)CC2)cc1 (centres undefined)	7	5	-4	-3	1	-4
CCOC(=O)c1cc(C#N)c(SCc2ccc(C#N)cc2)nc1C	64*[fluorescence artefact?]	·	·	-4	10	·
COC(=O)Nc1cc(C(F)(F)F)ccc1N1CCN(c2ccccc2)CC1	1	-6	90*	2	4	10
COc1ccc(N=Nc2nc3ccc(Br)cc3n2C)cc1	·	·	·	-11	101*[fluorescence artefact?]	·
O=C1O[C@@H]([C@H](O)[C@H](O)[C@H](O)CO)[C@@H](O)[C@@H]1O	6	·	·	·	·	·
CCCCCCCCC[n+]1cccc2c3ccccc3ccc21	·	-10	-2	1	19	106*
Oc1ccc(Cl)cc1-c1cc(C(F)(F)C(F)F)nc(-c2ccccc2)n1	7	-7	2	5	19	59*
Cc1cc(F)ccc1NCc1cccnc1	0	·	·	-1	2	·
Cc1cc(C)c2c(N)c(C(=O)Nc3nccs3)sc2n1	2	-4	-1	5	-1	40
NNC(=O)Cc1cccnc1	7	·	·	·	·	·
CCCOc1cc(N(CC)CC)ccc1/C=C(/C#N)c1nc2ccc(C)cc2[nH]1	·	-2	-5	-7	133*[fluorescence artefact?]	13
N#CC12C(N)=NC3(OCCO3)C1(C#N)C1=C(CCC1)NC2c1ccccc1 (centres undefined)	-5	-1	-1	-9	11	3
O=[N+]([O-])c1cc([N+](=O)[O-])c2cccnc2c1Oc1ccccc1O	·	-10	-3	·	·	90*
O=C(Nc1ccc(Cc2ccncc2)cc1)C1CCC(N2C(=O)C3CC=CCC3C2=O)CC1 (centres undefined)	56*	-1	0	3	4	-6
CN1CCc2c(sc3c2C(=O)NC(c2ccc(-c4cccc(Cl)c4)o2)N3)C1 (centres undefined)	0	·	·	·	·	·
COc1ccc(N2C(=O)CCC(C(=O)NCCN3CCOCC3)C2c2ccc(OC)c(OC)c2)cc1 (centres undefined)	-3	-1	44*	·	·	1
Cc1ccc(S(=O)(=O)c2c(C)nn(C(C)(C)C)c2OC(=O)c2ccc(Br)o2)cc1	-11	-6	-1	2	11	54*
C[N+](C)(N)CCC[N+](C)(C)N	10	·	·	·	·	·
CCN1CCc2nc(NC(=O)c3ccc4c(c3)OCCO4)sc2C1	-2	·	·	0	36*	·
COc1ccc2nccc(SCC(=O)O)c2c1	1	·	·	·	·	·
CCN1CCc2nc(NC(=O)Cc3ccc4c(c3)OCCO4)sc2C1	8	-1	0	2	11	3
C[C@H](CCC(=O)O)[C@H]1CC[C@@]2(C)[C@@H]3C(=O)C[C@H]4C(C)(C)[C@@H](O)CC[C@]4(C)[C@H]3C(=O)C[C@]12C	-11	·	·	·	·	·
C=CCOc1ccc(C2C(C(=O)c3cccs3)=C(O)C(=O)N2c2nnc(C)s2)cc1 (centres undefined)	7	·	·	3	102*[fluorescence artefact?]	·

High-throughput results: PubChem BioAssay, several laboratories
